Data: ChEMBL document CHEMBL1150133, “New saponins from the starfish Certonardoa semiregularis” (J Nat Prod, 2002)
In brackets after ≈: the same amount, converted by molar mass.

Assays:
[1] = Cytotoxicity against human MT4 cells after 5 days by MTT assay; format: cell-based
Summary of the method: (§1)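 MT-4 cells (RPMI 1640/10% FBS), HIV-infected or mock-infected, were plated with 2× concentrated test samples and kept 5 days at 37 °C. Cells were inspected microscopically, then MTT was added for 1 h, dissolved in acidified 2-propanol, and read at 540 nm (690 nm reference). EC50 (50% protection) came from infected wells and CC50 (50% viability loss) from mock-infected wells.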

[2] = test system: Human immunodeficiency virus 1; test: Antiviral activity against HIV1 3B infected in human MT4 cells assessed as inhibition of virus-induced cytopathic effect after 5 days by MTT assay; format: functional, organism-based; settings: Human immunodeficiency virus 1, 3B, MT4, 120 h; summary of the method: as §1
[3] = test system: Human immunodeficiency virus 2; test: Antiviral activity against HIV2 ROD infected in human MT4 cells assessed as inhibition of virus-induced cytopathic effect after 5 days by MTT assay; format: functional, organism-based; settings: Human immunodeficiency virus 2, ROD, MT4, 120 h; summary of the method: as §1
[4] = Cytotoxicity against african green monkey Vero cells after 3 days by MTT assay; format: cell-based; settings: chlorocebus sabaeus
Summary of the method: (§2)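 Confluent Vero cells were infected at 100 CCID50 per well, or mock-infected, with 1 h adsorption at 37 °C. Compound in DMEM/2% FBS was added in duplicate per concentration, followed by 3 days at 37 °C. Viability was read by MTT, and EC50 for CPE inhibition and CC50 for cytocidal effect were calculated.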

Human alphaherpesvirus 1 = test: Antiviral activity against HSV1 F infected in african green monkey Vero cells assessed as inhibition of virus-induced cytopathic effect after 3 days by MTT assay; format: functional, organism-based; settings: Human alphaherpesvirus 1, F, 72 h; summary of the method: as §2
Human alphaherpesvirus 2 = test: Antiviral activity against HSV2 MS infected in african green monkey Vero cells assessed as inhibition of virus-induced cytopathic effect after 3 days by MTT assay; format: functional, organism-based; settings: Human alphaherpesvirus 2, MS, 72 h; summary of the method: as §2
[5] = Cytotoxicity against human HeLa cells after 2 days by MTT assay; format: cell-based
Summary of the method: (§3)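 In HeLa cells, virus-induced CPE inhibition was run with infected or mock-infected wells, 30 min virus adsorption, and compound in DMEM/2% FBS in duplicate per concentration. After 2 days at 37 °C, MTT read-out gave EC50 from infected wells and CC50 from mock-infected wells.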

Coxsackievirus B3 = test: Antiviral activity against Coxsackievirus B3 Nancy infected in human HeLa assessed as inhibition of virus-induced cytopathic effect after 2 days by MTT assay; format: functional, organism-based; settings: Enterovirus B, 48 h; summary of the method: as §3
[6] = test system: Encephalomyocarditis virus; test: Antiviral activity against Encephalomyocarditis virus EMC infected in human HeLa assessed as inhibition of virus-induced cytopathic effect after 2 days by MTT assay; format: functional, organism-based; settings: Cardiovirus A, 48 h; summary of the method: as §3
[7] = test system: Vesicular stomatitis Indiana virus; test: Antiviral activity against Vesicular stomatitis Indiana virus infected in human HeLa assessed as inhibition of virus-induced cytopathic effect after 2 days by MTT assay; format: functional, organism-based; settings: 48 h
Summary of the method: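 CPE-inhibition assay with VSV strain Indiana (stock grown in HeLa cells) on confluent HeLa cells (DMEM/5% FBS, gentamycin) in 96-well plates. Infection at 100 CCID50 per well with 30 min adsorption at 37 °C, then the compound in DMEM/2% FBS, duplicate wells per concentration, 2 days at 37 °C. Viability read by MTT; EC50 is the concentration giving 50% protection. Mock-infected wells gave CC50.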

SMILES | CC50 at 120 h [1] | EC50 [2] | EC50 [3] | CC50 at 72 h [4] | EC50 (Human alphaherpesvirus 1) | EC50 (Human alphaherpesvirus 2) | CC50 at 48 h [5] | EC50 (Coxsackievirus B3) | EC50 [6] | EC50 [7]
CO[C@H]1[C@H](O[C@H]2[C@H](O[C@@H](CC[C@@H](C)[C@H]3C[C@@H](O)[C@@H]4[C@]3(C)CC[C@@H]3[C@@]5(C)CC[C@H](O)[C@H](O)[C@@H]5[C@@H](OS(=O)(=O)[O-])C[C@]34O)C(C)C)O[C@H](CO)[C@@H]2O)OC[C@@H](OC)[C@@H]1O.[Na+] [CERTONARDOSIDE G] | > 100 µg/mL | > 100 µg/mL | > 100 µg/mL | > 100 µg/mL | > 100 µg/mL | > 100 µg/mL | > 100 µg/mL | > 100 µg/mL | > 100 µg/mL | > 100 µg/mL
CO[C@H]1[C@H](O[C@H]2[C@H](O[C@@H](CC[C@@H](C)[C@H]3C[C@@H](O)[C@H]4[C@@H]5C[C@H](O)[C@H]6[C@@H](O)[C@@H](O)CC[C@]6(C)[C@H]5CC[C@@]43C)C(C)C)O[C@H](CO)[C@@H]2O)OC[C@@H](OC)[C@@H]1O [CERTONARDOSIDE I] | 42.5 µg/mL (≈ 57.1 µM) | > 42.5 µg/mL | > 42.5 µg/mL | > 100 µg/mL | > 100 µg/mL | > 100 µg/mL | 59.9 µg/mL (≈ 80.4 µM) | > 59.9 µg/mL | > 59.9 µg/mL | > 59.9 µg/mL
C=C(CC[C@@H](C)[C@H]1C[C@@H](O)[C@@H]2[C@]1(C)CC[C@@H]1[C@@]3(C)CC[C@H](O)C[C@@H]3[C@@H](O)C[C@]12O)C(C)CO[C@@H]1OC[C@@H](O)[C@H](OS(=O)(=O)[O-])[C@H]1O[C@@H]1OC[C@@H](O)[C@H](O)[C@H]1OC.[Na+] (some centres undefined) [CERTONARDOSIDE C] | 1.4 µg/mL | > 1.4 µg/mL | > 1.4 µg/mL | 97.5 µg/mL | > 97.5 µg/mL | > 97.5 µg/mL | > 100 µg/mL | > 100 µg/mL | > 100 µg/mL | > 100 µg/mL
Cc1cn([C@H]2C[C@H](N=[N+]=[N-])[C@@H](CO)O2)c(=O)[nH]c1=O [ZIDOVUDINE] | 1.9 µg/mL (≈ 7.11 µM) | 0.001 µg/mL (≈ 0.00374 µM) | 0.007 µg/mL (≈ 0.0262 µM) | – | – | – | – | – | – | –
CO[C@H]1[C@H](O[C@H]2[C@H](OC[C@@H](C)[C@H](C)/C=C/[C@@H](C)[C@H]3C[C@@H](O)[C@@H]4[C@]3(C)CC[C@@H]3[C@@]5(C)CC[C@H](O)[C@H](O)[C@@H]5[C@@H](O)C[C@]34O)OC[C@@H](O)[C@@H]2OS(=O)(=O)[O-])OC[C@@H](O)[C@@H]1O.[Na+] [CERTONARDOSIDE D] | > 100 µg/mL | > 100 µg/mL | > 100 µg/mL | 79.9 µg/mL | > 79.9 µg/mL | > 79.9 µg/mL | > 100 µg/mL | > 100 µg/mL | > 100 µg/mL | > 100 µg/mL
Nc1ccn([C@H]2CC[C@@H](CO)O2)c(=O)n1 [ZALCITABINE] | 11 µg/mL (≈ 52.1 µM) | 0.1 µg/mL (≈ 0.473 µM) | 0.1 µg/mL (≈ 0.473 µM) | – | – | – | – | – | – | –
CO[C@@H]1CO[C@@H](OCC[C@@H](CC[C@@H](C)[C@H]2[C@@H](O)[C@@H](O)[C@H]3[C@@H]4C[C@H](OS(=O)(=O)[O-])[C@H]5[C@@H](O)[C@@H](O)CC[C@]5(C)[C@H]4CC[C@]23C)C(C)C)[C@H](O)[C@H]1O.[Na+] [CERTONARDOSIDE K] | > 100 µg/mL | > 100 µg/mL | > 100 µg/mL | > 100 µg/mL | 97.8 µg/mL | 82.1 µg/mL | 57.9 µg/mL | > 57.9 µg/mL | > 57.9 µg/mL | > 57.9 µg/mL
CO[C@@H]1CO[C@@H](OCC[C@@H](CC[C@@H](C)[C@H]2[C@@H](O)[C@@H](O)[C@@H]3[C@]2(C)CC[C@@H]2[C@@]4(C)CC[C@H](O)[C@H](O)[C@@H]4[C@@H](OS(=O)(=O)[O-])C[C@]23O)C(C)C)[C@H](O)[C@H]1O.[Na+] [CERTONARDOSIDE J] | 67.4 µg/mL | > 67.4 µg/mL | > 67.4 µg/mL | > 100 µg/mL | 81.1 µg/mL | 82.3 µg/mL | 58.8 µg/mL | > 58.8 µg/mL | > 58.8 µg/mL | > 58.8 µg/mL
C=C(CC[C@@H](C)[C@H]1C[C@@H](O)[C@@H]2[C@]1(C)CC[C@@H]1[C@@]3(C)CC[C@H](O)[C@H](O)[C@@H]3[C@@H](O)C[C@]12O)C(C)CO[C@@H]1OC[C@@H](O)[C@H](O)[C@H]1O[C@@H]1OC[C@@H](O)[C@H](O)[C@H]1OC (some centres undefined) [ACODONTASTEROSIDE G] | 42.5 µg/mL (≈ 56 µM) | > 42.5 µg/mL | > 42.5 µg/mL | > 100 µg/mL | 86.1 µg/mL (≈ 113 µM) | 94.5 µg/mL (≈ 125 µM) | 51.5 µg/mL (≈ 67.9 µM) | > 51.5 µg/mL | > 51.5 µg/mL | > 51.5 µg/mL
NC(=O)c1ncn([C@@H]2O[C@H](CO)[C@@H](O)[C@H]2O)n1 [RIBAVIRIN] | – | – | – | – | – | – | 300 µg/mL (≈ 1230 µM) | 236 µg/mL (≈ 968 µM) | 27.2 µg/mL (≈ 111 µM) | 13.7 µg/mL (≈ 56.1 µM)
Nc1ccn([C@@H]2O[C@H](CO)[C@@H](O)[C@@H]2O)c(=O)n1 [CYTARABINE] | – | – | – | 4.8 µg/mL (≈ 19.7 µM) | 1.6 µg/mL (≈ 6.58 µM) | 3 µg/mL (≈ 12.3 µM) | – | – | – | –
Nc1nc2c(ncn2COCCO)c(=O)[nH]1 [ACYCLOVIR] | – | – | – | > 10 µg/mL | 0.8 µg/mL (≈ 3.55 µM) | 2.4 µg/mL (≈ 10.7 µM) | – | – | – | –
O=c1[nH]cnc2c1ncn2[C@H]1CC[C@@H](CO)O1 [DIDANOSINE] | > 100 µg/mL | 2.1 µg/mL (≈ 8.89 µM) | 11 µg/mL (≈ 46.6 µM) | – | – | – | – | – | – | –
C=C(CC[C@@H](C)[C@H]1C[C@@H](O)[C@@H]2[C@]1(C)CC[C@@H]1[C@@]3(C)CC[C@H](O)[C@H](O)[C@@H]3[C@@H](O)C[C@]12O)C(C)CO[C@@H]1OC[C@@H](O)[C@H](OS(=O)(=O)[O-])[C@H]1O[C@@H]1OC[C@@H](O)[C@H](O)[C@H]1OC.[Na+] (some centres undefined) [CERTONARDOSIDE A] | 6.8 µg/mL | > 6.8 µg/mL | > 6.8 µg/mL | > 100 µg/mL | > 100 µg/mL | > 100 µg/mL | > 100 µg/mL | > 100 µg/mL | > 100 µg/mL | > 100 µg/mL
CO[C@H]1[C@H](O[C@H]2[C@H](O[C@@H](CC[C@@H](C)[C@H]3C[C@@H](O)[C@@H]4[C@]3(C)CC[C@@H]3[C@@]5(C)CC[C@H](O)[C@H](O)[C@@H]5[C@@H](O)C[C@]34O)C(C)C)O[C@H](CO)[C@@H]2O)OC[C@@H](OC)[C@@H]1O [CERTONARDOSIDE F] | 39.7 µg/mL (≈ 52.2 µM) | > 39.7 µg/mL | > 39.7 µg/mL | > 100 µg/mL | > 100 µg/mL | > 100 µg/mL | 64.8 µg/mL (≈ 85.2 µM) | > 64.8 µg/mL | > 64.8 µg/mL | > 64.8 µg/mL
